High-throughput results as filed in PubChem.
Only some compounds are listed: those with a hit (about 3.4% of all), similar ones and a draw of the others.
IMP-1 inhibitor: inhibitors of Pseudomonas aeruginosa IMP-1 metallo-beta-lactamase; purified IMP-1, nitrocefin hydrolysis, epi-absorbance fluorescence; inhibition, % at 5.6 µM; actives 0.45% (n = 290,000); AID 1556;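 active = inhibition above the mean plus 3 SD of all compounds in the same screening run, cut at about 4.5% in these data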;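 note: 0% = IMP-1 with DMSO and 100% = DMSO wells lacking enzyme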
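system = purified recombinant IMP-1 beta-lactamase | amount = 0.2 nM IMP-1, as dispensed | medium = HEPES buffer pH 7.1 with ZnSO4 and Brij 35 | times = 25 °C, 15 min preincubation, 25 min reaction | detection = plate fluorescence quenching by hydrolysis product, ex 480/em 530 nm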
MEKK2 WT-MEK5: raises or lowers MEK5 binding to wildtype human MEKK2 PB1 domain. Q9Y2U5. bead flow cytometry, Alexa488-MEK5 binding to MEKK2 WT; actives lie on both sides. binding response (% of control), % at 10 µM. actives 1.1% (n = 290,000); in the data active = binding response below about 67% or above about 130%
VIM-2 inhibitor: inhibitors of Pseudomonas aeruginosa VIM-2 metallo-beta-lactamase; purified VIM-2, nitrocefin hydrolysis, epi-absorbance fluorescence; inhibition, % at 5.6 µM; AID 1527; actives 0.89% (n = 290,000);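 active = inhibition above the mean of all tested compounds plus 3 SD, cutoff set per screening run, cut at about 7.5% in these data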;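 note: red hydrolysis product quenches plate fluorescence so inhibitors raise well fluorescence; 0% = enzyme with DMSO and 100% = DMSO without enzyme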
MEKK2mut PB1 HTS: signal of MEK5 binding to mutant human MEKK2 PB1 domain. actives 0.35% (n = 290,000). percent response, % at 10 µM. bead flow cytometry, Alexa488-MEK5 binding to MEKK2 mutant; in the data active = percent response above about 24%, passing the limit was not always enough
MEKK3 PB1 HTS: raises or lowers MEK5 binding to the human MEKK3 PB1 domain; Q99759; bead-based flow cytometry, Alexa488-MEK5 binding to MEKK3; actives lie on both sides; 0 = blocked by unlabeled MEK5, 100 = vehicle; binding response (% of control), % at 10 µM; actives 1.4% (n = 290,000); AID 1529;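 active = binding response more than 3 SD above or below the average of its plate-row segment, actives on both sides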;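 note: Alexa488 bead fluorescence after subtracting the streptavidin-only scavenger bead signal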
Target sequence (Q99759 whole entry, looked up, the tested form may be a part): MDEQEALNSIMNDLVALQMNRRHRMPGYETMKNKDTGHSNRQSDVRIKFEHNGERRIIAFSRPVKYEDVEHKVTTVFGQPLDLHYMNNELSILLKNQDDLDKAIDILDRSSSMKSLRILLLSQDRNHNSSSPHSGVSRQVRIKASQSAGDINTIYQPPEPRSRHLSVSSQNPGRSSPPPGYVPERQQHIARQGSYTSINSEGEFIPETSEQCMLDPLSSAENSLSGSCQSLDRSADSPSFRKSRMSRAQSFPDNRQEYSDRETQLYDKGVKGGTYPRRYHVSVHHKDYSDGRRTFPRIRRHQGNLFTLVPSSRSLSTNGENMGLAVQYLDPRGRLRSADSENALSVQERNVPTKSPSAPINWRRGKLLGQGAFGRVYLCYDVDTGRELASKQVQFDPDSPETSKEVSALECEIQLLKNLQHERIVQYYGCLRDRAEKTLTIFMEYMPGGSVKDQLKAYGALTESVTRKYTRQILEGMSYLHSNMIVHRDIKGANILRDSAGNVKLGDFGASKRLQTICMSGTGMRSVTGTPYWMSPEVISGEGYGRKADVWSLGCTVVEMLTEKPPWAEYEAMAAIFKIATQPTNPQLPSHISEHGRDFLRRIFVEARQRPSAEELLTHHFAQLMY
MEKK2wt confirm: raises or lowers MEK5 binding to wildtype human MEKK2, retest. shares compounds with MEKK3 PB1 HTS. bead flow cytometry, Alexa488-MEK5 binding to MEKK2 WT; actives lie on both sides. actives 2.4% (n = 5,900). binding response (% of control), % at 10 µM; in the data active = binding response below about 16% or above about 210%; inactive = in between
MEKK2mut confirm: signal of MEK5 binding to mutant human MEKK2, retest. percent response, % at 10 µM. AID 1893. bead flow cytometry, Alexa488-MEK5 binding to MEKK2 mutant. actives 2% (n = 5,900). shares compounds with MEKK3 PB1 HTS; in the data active = percent response mostly above about 71%, no sharp cut-off; inactive = mostly below about 38%;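 note: higher means compound restores mutant binding toward wildtype level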
MEKK3 confirm: confirmation of inhibitors of MEK5 binding to human MEKK3 | shares compounds with MEKK3 PB1 HTS | bead flow cytometry, Alexa488-MEK5 binding to MEKK3; stronger effect = lower value | binding response (% of control), % at 10 µM | actives 1.8% (n = 5,900) | AID 1894;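 active = binding response below 72% of control, or above a set upper limit, though filed actives all read lower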;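 note: 100% = DMSO only wells and 0% = binding blocked by excess unlabeled MEK5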
Starred values were filed as active, the others as inactive; . = not tested or not shown; + = active, no number; [ ] = dose if it differs, or a comment.

SMILES | IMP-1 inhibitor | MEKK2 WT-MEK5 | VIM-2 inhibitor | MEKK2mut PB1 HTS | MEKK3 PB1 HTS | MEKK2wt confirm | MEKK2mut confirm | MEKK3 confirm
Cc1cc(OCc2cc(C(=O)NCC3(C)COC3)no2)cc(C)c1Cl | -1.9 | 107.0 | -1.9 | 5.0 | 104.0 | . | . | .
Cc1c(N2C(=O)C(=O)/C(=C(/O)c3ccc(Cl)cc3)C2c2ccccc2)c(=O)n(-c2ccccc2)n1C (configuration not stated) | -3.4 | 105.0 | -4.2 | 0.0 | 135.0* | 97.0 | -5.0 | 96.0
CCN1C(=O)/C(=C/C=C2\N(CC)c3cc(S(=O)(=O)N(C)C)ccc3N2c2ccccc2)SC1=S | -1.6 | 53.0*[inhibitor] | -1.9 | -4.0 | 81.0 | 39.0 | -22.0 | 76.0
CCCCN(CC)CCNC(=O)c1cn(CCOC)c(=O)c2c1c1ccccc1n2C | -2.1 | 107.0 | 5.8 | 4.0 | 102.0 | . | . | .
C#CCn1c(=NC(=O)c2cccs2)sc2cccc(OCC)c21 | -3.4 | 109.0 | -3.8 | 11.0 | 116.0 | . | . | .
CCN(CC)c1ccc(C(=O)NNC(=O)CCl)cc1 | -1.9 | 46.0*[inhibitor] | 0.6 | -18.0 | 42.0*[inhibitor] | 105.0 | 5.0 | 106.0
CCOC(=O)c1cc(-c2ccccc2)nn1CC1CC(c2ccc(Cl)cc2)=NO1 (configuration not stated) | . | 95.0 | . | -7.0 | 99.0 | . | . | .
CCOC(=O)C1CCN(C(=S)Nc2cc(OC)c(OC)cc2C(=O)OC)CC1 | -0.5 | 101.0 | -2.1 | -4.0 | 101.0 | . | . | .
CC(C(=O)N1CCOCC1)N1C(=O)c2ccccc2C1=O (configuration not stated) | -0.4 | 99.0 | -0.4 | 9.0 | 103.0 | . | . | .
C/C(=N\OC(=O)c1cccc(C(F)(F)F)c1)c1sc(-c2ccccc2)nc1C | -1.3 | . | -2.4 | . | . | . | . | .
COc1ccc(CNCCC(c2ccc(OC)cc2)c2ccccc2OC)cc1 (configuration not stated) | -2.1 | 147.0* | 1.4 | 21.0 | 106.0 | 149.0 | 41.0 | 104.0
Cc1ccc(N2C(=O)c3cccc4cccc(c34)C2=O)cc1 | -0.7 | 97.0 | -5.5 | -6.0 | 99.0 | . | . | .
Cc1cc(C)n(-c2ccc(C(=O)OCC(=O)NCc3ccc(Cl)cc3)cc2)n1 | 0.1 | 105.0 | -1.7 | 5.0 | 98.0 | . | . | .
CCCCOc1ccc(CONS(=O)(=O)c2ccc(NC(C)=O)cc2)cc1Cl | -3.1 | 106.0 | 0.5 | 1.0 | 160.0* | 106.0 | -1.0 | 106.0
O=C(NCCCN1CCOCC1)c1cc2c([nH]c3ccccc32)c(-c2cccc(Br)c2)n1 | -3.2 | 161.0* | 12.2* | 31.0* | 112.0 | 177.0 | 36.0 | 110.0
CN1CCN(CC(=O)N2CCn3c4c(c5cc(C6CCCCC6)ccc53)CCCC42)CC1 (configuration not stated) | -0.6 | 253.0* | -1.1 | 84.0* | 112.0 | 215.0* | 62.0 | 108.0
CC1CN(CCCCOc2ccc(C(C)C)cc2)CC(C)O1 (configuration not stated) | 0.6 | 2.0*[inhibitor] | -2.7 | -15.0 | 2.0*[inhibitor] | 104.0 | 4.0 | 103.0
COc1ccc(C(CCN2CCCC2)c2c(O)cc(OC)cc2OC)cc1 (configuration not stated) | . | 149.0* | . | 9.0 | 117.0 | 158.0 | 31.0 | 108.0
Cc1cc(NC(=O)C2CC(c3c(F)cccc3Cl)=NO2)n(-c2ccccc2)n1 (configuration not stated) | -0.7 | 99.0 | -1.3 | 0.0 | 103.0 | . | . | .
Cc1c(C=O)c2ccccn2c1C(=O)c1ccccc1Cl | -1.0 | 106.0 | 2.0 | 2.0 | 102.0 | . | . | .
C[C@H](NC(=O)c1nc[nH]c1C(=O)NC1CCN(C(=O)OC(C)(C)C)CC1)C(=O)OC(C)(C)C | -1.8 | -5.0*[inhibitor] | -1.5 | -44.0 | 1.0*[inhibitor] | 101.0 | -2.0 | 99.0
Cc1cccc(N2C(=O)C(Oc3ccc(Cl)cc3Cl)C2C(=O)O)c1C (configuration not stated) | -0.5 | 108.0 | 0.1 | 1.0 | 139.0* | 108.0 | 10.0 | 104.0
NC(=O)c1ccccc1N/C=C1\CCCCC1=O | -2.0 | 103.0 | 0.7 | -7.0 | 114.0 | . | . | .
Cc1cccc(/C=C/C(=O)c2ccc(N3CCOCC3)cc2)c1 | -1.7 | . | -4.1 | 86.0* | 81.0 | 101.0 | -1.0 | 101.0
COc1ccc(C(C)=O)cc1CC(=O)Nc1ccccc1-c1ccccc1 | -2.7 | 98.0 | -2.4 | -2.0 | 100.0 | . | . | .
COCCCN1C(=O)c2[nH]nc(-c3ccccc3O)c2C1c1cccc(Cl)c1 (configuration not stated) | -2.9 | 104.0 | -4.7 | 3.0 | 107.0 | . | . | .
